Measurements reported in ChEMBL document CHEMBL3425433, “Discovery of bicyclic pyrazoles as class III histone deacetylase SIRT1 and SIRT2 inhibitors” (Bioorg Med Chem Lett, 2015).

Molecular target: T1, NAD-dependent protein deacetylase sirtuin-1 (Homo sapiens) (UniProt Q96EB6)
T1 sequence (whole entry): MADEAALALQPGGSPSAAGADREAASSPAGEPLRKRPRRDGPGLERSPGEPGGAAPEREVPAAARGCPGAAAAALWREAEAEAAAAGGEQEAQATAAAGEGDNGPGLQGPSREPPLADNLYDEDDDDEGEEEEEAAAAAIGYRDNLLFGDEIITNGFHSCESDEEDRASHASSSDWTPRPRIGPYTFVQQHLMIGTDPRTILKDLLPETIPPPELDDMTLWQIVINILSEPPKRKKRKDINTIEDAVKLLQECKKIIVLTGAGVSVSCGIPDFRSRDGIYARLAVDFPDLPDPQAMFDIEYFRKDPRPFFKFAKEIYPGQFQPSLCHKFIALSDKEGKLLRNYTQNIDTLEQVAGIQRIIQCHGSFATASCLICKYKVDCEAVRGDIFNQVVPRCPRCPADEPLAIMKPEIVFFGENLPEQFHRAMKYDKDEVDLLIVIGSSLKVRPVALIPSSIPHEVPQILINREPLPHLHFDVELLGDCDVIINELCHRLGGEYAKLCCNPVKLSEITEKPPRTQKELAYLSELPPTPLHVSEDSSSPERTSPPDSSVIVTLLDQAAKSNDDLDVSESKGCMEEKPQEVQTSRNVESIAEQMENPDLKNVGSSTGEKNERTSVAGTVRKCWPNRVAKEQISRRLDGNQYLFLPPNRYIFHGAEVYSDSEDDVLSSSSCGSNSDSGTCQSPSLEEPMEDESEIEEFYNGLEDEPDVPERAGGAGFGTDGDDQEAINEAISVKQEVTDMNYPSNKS
Experiment: Inhibition of SIRT1-mediated endogenous p53 deacetylase activity in human Namalwa cells assessed as concentration required to […] to twice the basal level after 3 hrs by ELISA
Format: cell-based
Procedure, shortened: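 Namalwa cells, 50,000/well, were exposed 3 h at 37 °C, 5% CO2, to 0.005–50 µM final (0.95% DMSO). Lysates were ELISA-captured on anti-p53 (DO-1), probed overnight with anti-acetyl-Lys382-p53, then HRP conjugate and Amplex Red (15 min; ex 550/em 610 nm). IC2xB is the concentration doubling basal (lowest) fluorescence. Means of three experiments.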

Compound: NC(=O)C1CCCc2c1[nH]c1ccc(Cl)cc21 (racemic)
- INH: 0.6 µM
